From ChEMBL document CHEMBL4033721, “Design, synthesis and evaluation of indole-2-carboxamides with pan anti-mycobacterial activity” (Bioorg Med Chem, 2017)
In brackets after ≈: the same amount, converted by molar mass.

Test system: not listed separately
Assay: Antimycobacterial activity against Mycobacterium bolletii ATCC 14472 after 8 days by resazurin microtiter based colorimetric assay
Format: functional
Conditions: Mycobacteroides abscessus, ATCC 14472, 192 h
Procedure, shortened: (§1)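 Resazurin microtiter plate MIC, read by visual scan for growth, in Mueller Hinton II broth. Strains include clinical isolates of M. abscessus complex, M. chelonae, M. avium, M. intracellulare, M. xenopi, P. aeruginosa PAO-1 and S. aureus ATCC 25923.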

Compound	MIC
Cc1cc(C)c2cc(C(=O)N[C@@H]3C[C@@H]4C[C@H]([C@H]3C)C4(C)C)[nH]c2c1	0.125 mg/L (≈ 0.385 µM)
Cc1cc(C)c2cc(C(=O)NC3CCC(C)CC3)[nH]c2c1 (mixture of isomers)	≤ 0.06 mg/L

Test system: Mycobacteroides abscessus
Assay: Bactericidal activity against Mycobacterium abscessus after 8 days by resazurin microtiter based colorimetric assay
Format: functional
Conditions: not given
Procedure, shortened: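 MBC90 found by subculturing from the MIC wells onto 7H11 agar. Value is the lowest concentration cutting CFU by 90% versus the inoculum.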

Compound	MBC90
Cc1cc(C)c2cc(C(=O)NC3CCC(C)CC3)[nH]c2c1 (mixture of isomers)	0.03 mg/L

Test system: Pseudomonas aeruginosa
Assay: Antibacterial activity against Pseudomonas aeruginosa PAO1 after 8 days by resazurin microtiter based colorimetric assay
Format: functional
Conditions: PAO1, 192 h
Procedure, shortened: as §1

Compound	MIC
Cc1cc(C)c2cc(C(=O)N[C@@H]3C[C@@H]4C[C@H]([C@H]3C)C4(C)C)[nH]c2c1	> 160 mg/L
Cc1cc(C)c2cc(C(=O)NC3CCC(C)CC3)[nH]c2c1 (mixture of isomers)	> 160 mg/L

Test system: Mycobacterium avium
Assay: Antimycobacterial activity against Mycobacterium avium isolate 104 after 8 days by resazurin microtiter based colorimetric assay
Format: functional
Conditions: isolate 104, 192 h
Procedure, shortened: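 M. avium 104 MICs were read by resazurin microtiter colorimetric assay in 96-well plates, with growth scored visually, in Mueller Hinton II medium.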

Compound	MIC
Cc1cc(C)c2cc(C(=O)N[C@@H]3C[C@@H]4C[C@H]([C@H]3C)C4(C)C)[nH]c2c1	2 mg/L (≈ 6.16 µM)
Cc1cc(C)c2cc(C(=O)NC3CCC(C)CC3)[nH]c2c1 (mixture of isomers)	> 32 mg/L

Test system: Mycobacterium xenopi
Assay: Antimycobacterial activity against wild type Mycobacterium xenopi isolate 4042 after 8 days by resazurin microtiter based colorimetric assay
Format: functional
Conditions: isolate 4042, 192 h
Procedure, shortened: as §1

Compound	MIC
Cc1cc(C)c2cc(C(=O)N[C@@H]3C[C@@H]4C[C@H]([C@H]3C)C4(C)C)[nH]c2c1	0.25 to 1 mg/L (≈ 0.77 to 3.08 µM)
Cc1cc(C)c2cc(C(=O)NC3CCC(C)CC3)[nH]c2c1 (mixture of isomers)	0.5 to 1 mg/L

Test system: Mycobacterium abscessus subsp. massiliense
Assay: Inhibition of MmpL3 in Mycobacterium massiliense isolate 1513 assessed as reduction in trehalose monomycolate by measuring decrease in mycolic acid transfer to cell envelope after 16 hrs using [1,2-14C]acetate labeled compounds by TLC analysis
Conditions: not given
Procedure, shortened: (§2)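 Lipids were run on TLC in CHCl3:CH3OH:H2O 20:4:0.5. Cell wall-bound MAMEs were run in n-hexane:ethyl acetate 95:5, developed three times. Phosphorimaging read-out gave TMM/TDM ratios and MAME radioactivity relative to untreated control.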

Compound	inhibition
Cc1cc(C)c2cc(C(=O)N[C@@H]3C[C@@H]4C[C@H]([C@H]3C)C4(C)C)[nH]c2c1	Dose-dependent effect

Test system: Mycobacteroides abscessus
Assay: Antimycobacterial activity against Mycobacterium abscessus ATCC 19977 after 8 days by resazurin microtiter based colorimetric assay
Format: functional
Conditions: ATCC 19977, 192 h
Procedure, shortened: as §1

Compound	MIC
Cc1cc(C)c2cc(C(=O)N[C@@H]3C[C@@H]4C[C@H]([C@H]3C)C4(C)C)[nH]c2c1	0.125 mg/L (≈ 0.385 µM)
Cc1cc(C)c2cc(C(=O)NC3CCC(C)CC3)[nH]c2c1 (mixture of isomers)	≤ 0.06 mg/L

Test system: Mycobacterium abscessus subsp. massiliense
Assay: Inhibition of MmpL3 in Mycobacterium massiliense isolate 1513 assessed as reduction in arabinogalactan after 16 hrs using [1,2-14C]acetate labeled compounds by TLC analysis
Conditions: not given
Procedure, shortened: as §2

Compound	inhibition
Cc1cc(C)c2cc(C(=O)N[C@@H]3C[C@@H]4C[C@H]([C@H]3C)C4(C)C)[nH]c2c1	Dose-dependent effect

Test system: Mycobacteroides abscessus
Assay: Antimycobacterial activity against Mycobacterium abscessus isolate DCI 21 after 8 days by resazurin microtiter based colorimetric assay
Format: functional
Conditions: isolate DCI 21, 192 h
Procedure, shortened: as §1

Compound	MIC
Cc1cc(C)c2cc(C(=O)N[C@@H]3C[C@@H]4C[C@H]([C@H]3C)C4(C)C)[nH]c2c1	0.125 mg/L (≈ 0.385 µM)
Cc1cc(C)c2cc(C(=O)NC3CCC(C)CC3)[nH]c2c1 (mixture of isomers)	≤ 0.06 mg/L

Test system: not listed separately
Assay: Antimycobacterial activity against Mycobacterium massiliense isolate CRM0019 after 8 days by resazurin microtiter based colorimetric assay
Format: functional, Mycobacterium abscessus subsp. massiliense
Conditions: Mycobacteroides abscessus, isolate CRM0019, 192 h
Procedure, shortened: as §1

Compound	MIC
Cc1cc(C)c2cc(C(=O)N[C@@H]3C[C@@H]4C[C@H]([C@H]3C)C4(C)C)[nH]c2c1	0.125 mg/L (≈ 0.385 µM)
Cc1cc(C)c2cc(C(=O)NC3CCC(C)CC3)[nH]c2c1 (mixture of isomers)	≤ 0.06 mg/L

Test system: Mycobacterium avium-intracellulare
Assay: Antimycobacterial activity against Mycobacterium avium-intracellulare isolate 1956 after 8 days by resazurin microtiter based colorimetric assay
Format: functional
Conditions: isolate 1956, 192 h
Procedure, shortened: as §1

Compound	MIC
Cc1cc(C)c2cc(C(=O)N[C@@H]3C[C@@H]4C[C@H]([C@H]3C)C4(C)C)[nH]c2c1	2 mg/L (≈ 6.16 µM)
Cc1cc(C)c2cc(C(=O)NC3CCC(C)CC3)[nH]c2c1 (mixture of isomers)	> 32 mg/L

Test system: not listed separately
Assay: Antimycobacterial activity against Mycobacterium massiliense isolate CIP108297 after 8 days by resazurin microtiter based colorimetric assay
Format: functional, Mycobacterium abscessus subsp. massiliense
Conditions: Mycobacteroides abscessus, isolate CIP108297, 192 h
Procedure, shortened: as §1

Compound	MIC
Cc1cc(C)c2cc(C(=O)N[C@@H]3C[C@@H]4C[C@H]([C@H]3C)C4(C)C)[nH]c2c1	0.125 mg/L (≈ 0.385 µM)
Cc1cc(C)c2cc(C(=O)NC3CCC(C)CC3)[nH]c2c1 (mixture of isomers)	≤ 0.06 mg/L

Test system: Mycobacterium tuberculosis
Assay: Antimycobacterial activity against Mycobacterium tuberculosis H37Rv MC2-6206 after 8 days by resazurin microtiter based colorimetric assay
Format: functional
Conditions: H37Rv MC2-6206, 192 h
Procedure, shortened: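 MIC was measured by resazurin microtiter colorimetric assay with visual growth scoring. Medium was 7H9-ADC–0.05% tyloxapol with 0.2% casaminoacids, 48 µg/ml pantothenate and 50 µg/ml L-leucine.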

Compound	MIC
Cc1cc(C)c2cc(C(=O)N[C@@H]3C[C@@H]4C[C@H]([C@H]3C)C4(C)C)[nH]c2c1	0.0195 mg/L (≈ 0.0601 µM)
Cc1cc(C)c2cc(C(=O)NC3CCC(C)CC3)[nH]c2c1 (mixture of isomers)	0.31 mg/L

Test system: not listed separately
Assay: Selectivity index, ratio of TD50 for human THP1 cells to MIC for Mycobacterium massiliense isolate CRM0019
Format: toxicity
Conditions: THP-1 cells, read-out: Selectivity Index
Procedure, shortened: (§3)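 Ratio of THP-1 cytotoxicity to resazurin-assay MIC. Cytotoxicity: THP-1 cells were differentiated with 80 nM PMA overnight, plated for 24 h, then given 10-point DMSO dilutions (top 50 μM, 0.5% final DMSO) for 3 days at 37°C, 5% CO₂. ATP luminescence was read, with a staurosporine control. IC₅₀ = concentration giving 50% viability, from a Levenberg–Marquardt curve fit.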

Compound	selectivity ratio
Cc1cc(C)c2cc(C(=O)N[C@@H]3C[C@@H]4C[C@H]([C@H]3C)C4(C)C)[nH]c2c1	> 130

Test system: not listed separately
Assay: Selectivity index, ratio of TD50 for human THP1 cells to MIC for Mycobacterium tuberculosis H37Rv MC2-6206
Format: toxicity
Conditions: THP-1 cells, read-out: Selectivity Index
Procedure, shortened: as §3

Compound	selectivity ratio
Cc1cc(C)c2cc(C(=O)N[C@@H]3C[C@@H]4C[C@H]([C@H]3C)C4(C)C)[nH]c2c1	> 830

Test system: Mycolicibacterium smegmatis
Assay: Antimycobacterial activity against Mycobacterium smegmatis isolate MC2 155 after 8 days by resazurin microtiter based colorimetric assay
Format: functional
Conditions: str. MC2 155, 192 h

Compound	MIC
Cc1cc(C)c2cc(C(=O)N[C@@H]3C[C@@H]4C[C@H]([C@H]3C)C4(C)C)[nH]c2c1	1.25 to 2.5 mg/L (≈ 3.85 to 7.7 µM)
Cc1cc(C)c2cc(C(=O)NC3CCC(C)CC3)[nH]c2c1 (mixture of isomers)	> 20 mg/L

Test system: Mycobacteroides chelonae
Assay: Antimycobacterial activity against Mycobacterium chelonae ATCC 35752 after 8 days by resazurin microtiter based colorimetric assay
Format: functional
Conditions: ATCC 35752, 192 h
Procedure, shortened: as §1

Compound	MIC
Cc1cc(C)c2cc(C(=O)N[C@@H]3C[C@@H]4C[C@H]([C@H]3C)C4(C)C)[nH]c2c1	0.125 mg/L (≈ 0.385 µM)
Cc1cc(C)c2cc(C(=O)NC3CCC(C)CC3)[nH]c2c1 (mixture of isomers)	≤ 0.06 mg/L

Test system: not listed separately
Assay: Cytotoxicity against human THP1 cells assessed as reduction in cell viability after 3 days by CellTiter-Glo based luminescence assay
Conditions: THP-1 cells, read-out: TD50
Procedure, shortened: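 THP-1 cells in complete RPMI, made macrophage-like with 80 nM PMA overnight at 37°C, 5% CO2, then seeded and cultured 24 h. Cells got 10-point DMSO serial dilutions (top 50 µM, final DMSO 0.5%) for 3 days, with staurosporine as control. Viability read by CellTiter-Glo luminescence. IC50 (50% viability) came from a Levenberg–Marquardt curve fit.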

Compound	CC50 at 72 h
Cc1cc(C)c2cc(C(=O)N[C@@H]3C[C@@H]4C[C@H]([C@H]3C)C4(C)C)[nH]c2c1	> 16.2 mg/L

Test system: not listed separately
Assay: Selectivity index, ratio of TD50 for human THP1 cells to MIC for Mycobacterium abscessus isolate DCI 21
Format: toxicity
Conditions: THP-1 cells, read-out: Selectivity Index
Procedure, shortened: as §3

Compound	selectivity ratio
Cc1cc(C)c2cc(C(=O)N[C@@H]3C[C@@H]4C[C@H]([C@H]3C)C4(C)C)[nH]c2c1	> 130

Test system: Staphylococcus aureus
Assay: Antibacterial activity against Staphylococcus aureus ATCC 25923 after 8 days by resazurin microtiter based colorimetric assay
Format: functional
Conditions: ATCC 25923, 192 h
Procedure, shortened: as §1

Compound	MIC
Cc1cc(C)c2cc(C(=O)N[C@@H]3C[C@@H]4C[C@H]([C@H]3C)C4(C)C)[nH]c2c1	> 160 mg/L
Cc1cc(C)c2cc(C(=O)NC3CCC(C)CC3)[nH]c2c1 (mixture of isomers)	> 160 mg/L

Test system: not listed separately
Assay: Selectivity index, ratio of TD50 for human THP1 cells to MIC for Mycobacterium chelonae ATCC 35752
Format: toxicity
Conditions: THP-1 cells, read-out: Selectivity Index
Procedure, shortened: as §3

Compound	selectivity ratio
Cc1cc(C)c2cc(C(=O)N[C@@H]3C[C@@H]4C[C@H]([C@H]3C)C4(C)C)[nH]c2c1	> 130

Test system: not listed separately
Assay: Selectivity index, ratio of TD50 for human THP1 cells to MIC for Mycobacterium bolletii ATCC 14472
Format: toxicity
Conditions: THP-1 cells, read-out: Selectivity Index
Procedure, shortened: as §3

Compound	selectivity ratio
Cc1cc(C)c2cc(C(=O)N[C@@H]3C[C@@H]4C[C@H]([C@H]3C)C4(C)C)[nH]c2c1	> 130

Test system: Mycobacterium abscessus subsp. massiliense
Assay: Inhibition of MmpL3 in Mycobacterium massiliense isolate 1513 assessed as reduction in trehalose dimycolate after 16 hrs using [1,2-14C]acetate labeled compounds by TLC analysis
Conditions: not given
Procedure, shortened: as §2

Compound	inhibition
Cc1cc(C)c2cc(C(=O)N[C@@H]3C[C@@H]4C[C@H]([C@H]3C)C4(C)C)[nH]c2c1	Dose-dependent effect
